Assay results reported in ChEMBL document CHEMBL1140415, “Synthesis, anti-HIV activity, and metabolic stability of new alkenyldiarylmethane HIV-1 non-nucleoside reverse transcriptase inhibitors” (J Med Chem, 2005).

How the values were obtained:
[1] = system: Human immunodeficiency virus 1; test: In vitro anti-HIV activity against HIV-1RF infected in CEM-SS cells using MTS cytoprotection assay; format: functional, organism-based; conditions: Human immunodeficiency virus 1, CEM-SS
[2] = target: Human immunodeficiency virus type 1 reverse transcriptase (Human immunodeficiency virus 1, UniProt Q72547); test: Inhibition of recombinant HIV-1 reverse transcriptase activity
CEM-SS = test: Cytotoxic concentration against mock infected in CEM-SS cells; format: functional; conditions: Homo sapiens
Procedure, shortened: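 Mock-infected CEM-SS cells, tested alongside the HIV-1 RF cytoprotection (MTS) assay. Data come from triplicate tests.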

[3] = system: Human immunodeficiency virus 2; test: In vitro anti-HIV activity against HIV-2ROD infected in MT-4 cells using MTT assay; format: functional, organism-based; conditions: Human immunodeficiency virus 2, MT4
Procedure, shortened: (§1)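 MT-4 cells infected with HIV-1 strain IIIB or HIV-2 strain ROD. Protection from viral cytopathicity was read by MTT. Triplicate tests.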

MT4 = test: Cytotoxic concentration against mock infected in MT-4 cells; format: functional; conditions: Homo sapiens
Procedure, shortened: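 Uninfected (mock-infected) MT-4 cells, run alongside the MTT antiviral assay. Triplicate tests.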

[4] = system: Human immunodeficiency virus 1; test: In vitro anti-HIV activity against HIV-1 IIIB infected in MT-4 cells using MTT assay; format: functional, organism-based; conditions: Human immunodeficiency virus 1, MT4; procedure, shortened: as §1
[5] = In vitro hydrolytic stability in rat plasma, expressed as t1/2; format: ADME, cell-free
Procedure, shortened: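 1,1-Diphenylethylene (2.1–5.1 mg) or benzophenone (2.1 mg) served as internal standard. Hydrolysis of the methyl ester was followed, and t1/2 is given in min ± SD from triplicate tests.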

[6] = In vitro hydrolytic stability in rat plasma, expressed as t1/2; Not hydrolyzed; format: ADME, cell-free
Procedure, shortened: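 Compounds (4.3–9.3 mg) were incubated in rat plasma in vitro. 1,1-Diphenylethylene (2.1–5.1 mg) or benzophenone (2.1 mg) served as internal standard. Hydrolysis of the methyl ester was followed, and t1/2 is given in min ± SD from triplicate tests.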

| SMILES | EC50 [1] [µM] | IC50 [2] [µM] | CC50 (CEM-SS) [µM] | EC50 [3] [µM] | CC50 (MT4) [µM] | EC50 [4] [µM] | half-life [5] [s] | T1/2 [6] |
| --- | --- | --- | --- | --- | --- | --- | --- | --- |
| COC(=O)CCC/C=C(/c1ccc(OC)c(OC)c1)c1cc(C)c(OC)c(C(=O)OC)c1 | 0.21 | 0.074 | 1.14 |  |  |  |  |  |
| COC(=O)c1cc(C(=CCCN2CCOC2=O)c2cc(Br)c(OC)c(C(=O)OC)c2)cc(Br)c1OC | 0.02 |  |  |  |  |  |  |  |
| COC(=O)CCC/C=C(/c1cc(Cl)c(OC)c(C(=O)OC)c1)c1cc(Cl)ccc1OC | > 100 | > 100 | 9.3 | > 5.41 | 5.41 | > 5.41 | 46.2 |  |
| COC(=O)CCC/C=C(/c1cc(C)c(OC)c(C(=O)OC)c1)c1cc(Cl)ccc1OC | > 100 | > 100 | 15.5 | > 13.8 | 13.8 | > 13.8 | 58.8 |  |
| COC(=O)CCC/C=C(/c1cc(F)cc(C(F)(F)F)c1)c1cc(C)c(OC)c(C(=O)OC)c1 | 7.3 | 55.3 | 12 | 10.6 | 113 | 2.54 | 261 |  |
| COC(=O)CCC/C=C(\c1cccc(C#N)c1)c1cc(Cl)ccc1OC | 7 | 7.58 | 16.3 | > 67.6 | ≥ 45.2 | 9.11 | 25.2 |  |
| COC(=O)CCC/C=C(\c1cc(C)c(OC)c(C(=O)OC)c1)c1cc(Cl)ccc1OC | > 100 | > 100 | 8.3 | > 14.5 | 18.8 | > 18.8 | 28.2 |  |
| COC(=O)CCC/C=C(\c1cc(F)cc(C(F)(F)F)c1)c1cc(Cl)c(OC)c(C(=O)OC)c1 | > 100 | > 100 | 16.1 |  |  |  |  |  |
| COc1ccc(/C(=C\CCN2CCOC2=O)c2cc(F)cc(C(F)(F)F)c2)cc1OC | > 100 | 97.8 | 14.5 | > 13.4 | 18.5 | > 18.5 |  | Not hydrolyzed |
| COc1ccc(/C(=C\CCN2CCOC2=O)c2cc(F)ccc2C(F)(F)F)cc1OC | > 100 | > 100 | 26.7 |  |  |  |  | Not hydrolyzed |
| COC(=O)CCC/C=C(/c1cc(C)c2on(C)c(=O)c2c1)c1cc(Cl)ccc1OC | > 100 | 8.2 | 13 | > 28.8 | > 28.8 | > 28.8 | 28.8 |  |
| COC(=O)CCC/C=C(\c1cc(F)cc(C(F)(F)F)c1)c1cc(C)c2on(C)c(=O)c2c1 | > 100 | > 100 | 16.8 | > 43.2 | 39.8 | > 35.7 | 52.2 |  |
| COC(=O)CCC/C=C(\c1cccc(C#N)c1)c1cc(C)c(OC)c(C(=O)OC)c1 | > 100 | 0.84 | 23.3 | > 169 | 153 | 12.8 | 42.6 |  |
| COC(=O)CCC/C=C(\c1cccc(C#N)c1)c1cc(C)c2onc(OC)c2c1 | > 100 | 5.7 | 0.8 | > 5.63 | 4.69 | > 2.05 | 87.6 |  |
| COC(=O)c1cc(/C(=C\CCN2CCOC2=O)c2cc(F)cc(C(F)(F)F)c2)cc(C)c1OC | 8.3 | 15.7 | 15 | > 22.6 | 24.7 | 9.6 | 563 |  |
| COC(=O)CCC/C=C(\c1cccc(C#N)c1)c1cc(Cl)c(OC)c(C(=O)OC)c1 | 7.1 | 0.75 | 20.2 |  | 213 | 8.55 | 26.4 |  |
| COC(=O)c1cc(/C(=C\CCN2CCOC2=O)c2ccc(OC)c(OC)c2)cc(C)c1OC | > 100 | 1 | 0.49 | > 1.05 | 1.05 | > 1.05 | 346 |  |
| COC(=O)c1cc(C(=CCCN2CCOC2=O)c2ccc(OC)c(OC)c2)cc(C)c1OC | > 100 | > 100 | 4.79 | > 35.4 | 82.5 | > 33.8 | 47.4 |  |
| COC(=O)CCC/C=C(\c1cc(F)cc(C(F)(F)F)c1)c1cc(C)c2onc(OC)c2c1 |  | 0.9 |  |  |  |  |  |  |
| COC(=O)CCC/C=C(\c1cc(F)cc(C(F)(F)F)c1)c1cc(C)c(OC)c(C(=O)OC)c1 | > 5 | > 100 | > 5 | > 5.89 | 5.7 | > 5.51 |  |  |
